Assay results of several laboratories.
Each line is one published result; the experiments were not run side by side.
Sample: plasma

Cc1c(-c2ccccc2)cccc1N1C(=O)c2cc(CN[C@H](C(=O)O)C(C)O)c(OCc3cccc(C#N)c3)cc2C1=O (some centres unmarked)  AUC(0-inf) (Sprague-Dawley rat; oral; 50 mg/kg): 100 ng·h/mL
CCc1nc(C(N)=O)c(Nc2ccc(N3CCC(N4CCN(C)CC4)CC3)c(OC)c2)nc1NC1CCOCC1  AUC(0-inf) (male Sprague-Dawley rat; oral; 10 mg/kg): 11500 ng·h/mL
CCc1cc(OC)c2nccc(N3CCc4c(cc(Cn5ccnc5)cc4-c4cn(C)nc4C(F)(F)F)C3=O)c2c1  AUC(0-inf) (male Sprague-Dawley rat; intravenous; 3 mg/kg): 955 ng·h/mL
Oc1c(Br)cc(Cl)c2cccnc12  AUC(0-inf) (Sprague-Dawley rat; subcutaneous; 10 mg/kg): 5300 ng·h/mL
COc1ccc2c(Cc3ccccc3F)c3n(c(=O)c2c1OC)CCc1cc2c(cc1-3)OCO2  AUC(0-inf) (rat; oral; 5 mg/kg): 7960 ng·h/mL
COc1cc2c3c(n(CCCN4CCOCC4)c(=O)c2cc1OC)-c1cc2c(cc1C3=O)OCO2  AUC(0-inf) (male Fischer 344 rat; intravenous; 24 mg/m²; single dose): 421 ng·h/mL
C#Cc1cccc(Nc2ncnc3cc(OCCOC)c(OCCOC)cc23)c1  AUC(0-inf) (male Sprague-Dawley rat; oral; 12 mg/kg; single dose): 9260 ng·h/mL
CCOC(=O)[C@@]12C[C@@H]1[C@@H](n1ccc3c(NC)nc(C#Cc4ccc(Cl)s4)nc31)[C@H](O)[C@@H]2O  AUC(0-inf) (male Sprague-Dawley rat; oral; 3 mg/kg): 172 ng·h/mL
O=C(Nc1cc(F)c(F)c(F)c1)c1ccc(F)c(S(=O)(=O)NCc2cccc(B(O)O)c2)c1  AUC(0-inf) (male Sprague-Dawley rat; intravenous; 2 mg/kg): 246 ng·h/mL
COc1ccc2c(=O)n(C)c(-c3ccccc3)nc2c1  AUC(0-inf) (male Sprague-Dawley rat; intravenous; 2 mg/kg): 857 ng·h/mL
COCCOC(=O)C1=C(C)NC(C)=C(C(=O)OC(C)C)C1c1cccc([N+](=O)[O-])c1 (centres unmarked)  AUC(0-inf) (male Sprague-Dawley rat; intravenous; 3 mg/kg): 573 ng·h/mL
COc1nc(-c2cc(C)c(N[C@@H](C)c3cc(F)cc(F)c3)nn2)ccc1-n1cnc(C)c1  AUC(0-inf) (male Sprague-Dawley rat; intravenous; 1 mg/kg; single dose): 6710 ng·h/mL
CCc1cc(C(=O)NC)c2nccc(N3CCc4c(cc(Cn5ccnc5)cc4-c4cn(C)nc4C(F)(F)F)C3=O)c2c1  AUC(0-inf) (male Sprague-Dawley rat; oral; 100 mg/kg): 117000 ng·h/mL
CNCc1cc(-c2ccccc2F)n(S(=O)(=O)c2cccnc2)c1  AUC(0-inf) (Sprague-Dawley rat; oral; 10 mg/kg): 645 ng·h/mL
